Here are results for seven molecules from ChEMBL document CHEMBL1124779, “Synthesis and antitumor activity of 1-[[(dialkylamino)alkyl]amino]-4-methyl-5H-pyrido[4,3-b]benzo[e]- and -benzo[g])indoles. A new class of antineoplastic agents” (1990).

Test [1] concerns L1210. The experiment in a line: Tested for cytotoxicity in the multiple tumor disk diffusion soft agar assay at the dose of 15 ug/disk against leukemia L1210; range is 500-580. In kind it is functional, Mus musculus. The method, boiled down: (§1)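 Soft agar disk diffusion: bottom layer 0.8% noble agar, top layer 0.47% noble agar, both in 1:1 CMRL-Fischer medium with 11% horse serum. Top layer seeded with 5×10^3 L1210 cells or 10^6 solid tumor cells (C38, PO3). Drug applied on a dried 6-mm filter-paper disk. Incubation 7-11 days. Inhibition zone measured by inverted microscope, in units (1 unit = 30 μm).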
(A growth-free zone around the sample is the usual read-out of agar diffusion tests.)

Test [2] can be described thus: Tested for cytotoxicity in the multiple tumor disk diffusion soft agar assay at the dose of 15 ug/disk against solid tumor C38; U = 32 uM. Type of test: functional, Mus musculus. The method, boiled down:
as §1

The test system of test [3] is P388. The test is described as follows: In vivo T/C (survival time treated/survival time control x 100) was determined against P388 leukemia cells at 10 mg/Kg. Type of test: functional, Mus musculus. The method, boiled down: (§2)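 B6D2 F1 mice, at least five per group, were inoculated ip on day 0 with 10^6 viable P388 cells (25 mL/kg). Compounds were dissolved in distilled water and given ip (25 mL/kg) daily on days 1–4. Mortality was checked daily, with necropsy of dead animals. T/C×100 was median survival, treated versus control. Survivors beyond 50 days counted as cured and were excluded from the median.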

Test [4] concerns P388. The test is described as follows: In vitro cytotoxicity was determined against P388 leukemia cells. Type of test: functional. As to conditions: Mus musculus, read-out: ID50 (the source's name). The method, boiled down: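 P388 cells in exponential growth, RPMI 1640 with 2 mM glutamine, 10 μM 2-mercaptoethanol and 10% FCS, 5% CO2, 37 °C. Cells at 10^5 cells/mL. Drugs in distilled water added on day 0. Cells counted by Coulter counter after 96 h. ID50 (μg/mL, 50% inhibition of proliferation) estimated by regression of concentration/response data.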

For test [5], the system named is L1210. The experiment in a line: Cytotoxicity in the multiple tumor disk diffusion soft agar assay at the dose of 15 ug/disk against leukemia L1210. In kind it is functional, Mus musculus. The method, boiled down:
as §1

The nature of test [6]: Tested for cytotoxicity in the multiple tumor disk diffusion soft agar assay at the dose of 15 ug/disk against solid tumor PO3; U = […]. Type of test: functional, Mus musculus. The gist of the method: as §1
Test [7] concerns L1210. The test is described as follows: Tested for cytotoxicity in the multiple tumor disk diffusion soft agar assay at the dose of 15 ug/disk against leukemia L1210; U = 32 uM. In kind it is functional, Mus musculus. The method, boiled down:
as §1

Test [8] has as its system P388. The experiment in a line: In vivo T/C (survival time treated/survival time control x 100) was determined against P388 leukemia cells at 40 mg/Kg. Type of test: functional, Mus musculus. The method, boiled down: as §2
Test [9] relates to L1210. The test is described as follows: Tested for cytotoxicity in the multiple tumor disk diffusion soft agar assay at the dose of 15 ug/disk against leukemia L1210; range is 290-350. Type of test: functional, Mus musculus. The gist of the method:
as §1

Test [10] is described as follows: Cytotoxicity in the multiple tumor disk diffusion soft agar assay at the dose of 15 ug/disk against solid tumor PO3. Type of test: functional, Mus musculus. The gist of the method: as §1
The subject of test [11] is L1210. The test is described as follows: Tested for cytotoxicity in the multiple tumor disk diffusion soft agar assay at the dose of 15 ug/disk against leukemia L1210; range is 450-500. In kind it is functional, Mus musculus. The method, boiled down: as §1
Test [12] is described as follows: Cytotoxicity in the multiple tumor disk diffusion soft agar assay at the dose of 15 ug/disk against solid tumor C38. In kind it is functional, Mus musculus. The method, boiled down:
as §1

Test [13] has as its system L1210. The experiment in a line: Tested for cytotoxicity in the multiple tumor disk diffusion soft agar assay at the dose of 15 ug/disk against leukemia L1210. In kind it is functional, Mus musculus. The method, boiled down: as §1
Test [14] in a line: Tested for cytotoxicity in the multiple tumor disk diffusion soft agar assay at the dose of 15 ug/disk against solid tumor PO3; range is 430-480. In kind it is functional, Mus musculus.
In test [15] the test system is L1210. The test is described as follows: Tested for cytotoxicity in the multiple tumor disk diffusion soft agar assay at the dose of 15 ug/disk against leukemia L1210; range is 420-525. In kind it is functional, Mus musculus. The method, boiled down: as §1
Test [16] has as its system Mus musculus. The test is described as follows: Tested for medium tumor weight of treated /control animals x 100 (% T/C) for murine solid tumor model MA 16/C early stage that is subcutaneously implanted by the intravenous treatment at the dose of 5 mg/kg in 1-4 schedule. Type of test: functional. The gist of the method: (§3)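 sc implant of 1 mm³ tumor fragment. MA 16/C in C3H mice, B16 in C57BL/6 mice, C26 in CD2F1 mice; 10 per group. iv dosing on days 1-4 at 10 mL/kg. Mice weighed daily. Killed day 14 (C26) or day 15 (MA 16/C, B16) and tumors weighed. T/C×100 from median tumor weight, treated vs control. Body weight change taken from day 1 to 7.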

Test [17] has as its system Mus musculus. The test is described as follows: Tested for medium tumor weight of treated /control animals x 100 (% T/C) for murine solid tumor model C26 early stage that is subcutaneously implanted by the intravenous treatment at the dose of 10 mg/kg in 1-4 schedule. Type of test: functional. The method, boiled down: as §3
Test [18] has as its system Mus musculus. The experiment in a line: Tested for the change in body weight between day1 and 7 for murine solid tumor model MA 16/C early stage that is subcutaneously implanted by the intravenous treatment at the dose of 5 mg/kg in 1-4 schedule. Type of test: functional. The method, boiled down: (§4)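 Mice given sc 1 mm³ tumor fragment: C26 in CD2F1 mice, MA 16/C in C3H mice (tumors passaged in strain of origin), 10 per group. Drug given iv days 1–4 at 10 mL/kg. Animals weighed daily and watched for toxicity. Body-weight change taken from day 1 to day 7. Killed day 14 (C26) or 15 (MA 16/C).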

The nature of test [19]: Tested for medium tumor weight of treated /control animals x 100 (% T/C) for murine solid tumor model B16 early stage that is subcutaneously implanted by the intravenous treatment at the dose of 5 mg/kg in 1-4 schedule. In kind it is functional, Mus musculus. The gist of the method: as §3
Test [20] relates to Mus musculus. The test is described as follows: Tested for the change in body weight between day1 and 7 for murine solid tumor model C26 early stage that is subcutaneously implanted by the intravenous treatment at the dose of 10 mg/kg in 1-4 schedule. In kind it is functional. The method, boiled down: as §3
A short description of test [21]: Tested for the change in body weight between day1 and 7 for murine solid tumor model B16 early stage that is subcutaneously implanted by the intravenous treatment at the dose of 5 mg/kg in 1-4 schedule. Type of test: functional, Mus musculus. The method, boiled down: as §3
Test [22] deals with Mus musculus. The experiment in a line: Tested for the change in body weight between day1 and 14 for murine solid tumor model 3LL advanced stage that is intramuscularly implanted by the intravenous treatment at the dose of 2.5 mg/kg in 7-10 schedule.
For test [23], the system named is Mus musculus. The test is described as follows: Tested for the change in body weight between day1 and 7 for murine solid tumor model 3LL early stage that is intramuscularly implanted by the intravenous treatment at the dose of 2.5 mg/kg in 1-4 schedule.
In test [24] the test system is Mus musculus. The experiment in a line: Tested for medium tumor weight of treated /control animals x 100 (% T/C) for murine solid tumor model B16 early stage that is subcutaneously implanted by the intravenous treatment at the dose of 1.25 mg/kg in 1-4 schedule. Type of test: functional. The gist of the method:
as §3

For test [25], the system named is Mus musculus. The experiment in a line: In vivo total number of survivors was determined against L1210 Leukemia cells out of 8 mouse at 50 day. Type of test: functional, Leukemia cell. The method, boiled down:
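B6D2 F1 mice, at least five per group, were inoculated ip on day 0 with 10^5 viable L1210 cells (25 mL/kg). Compounds were dissolved in distilled water and given ip (25 mL/kg) on days 1–4. Deaths were checked daily, with necropsy to separate tumor from toxic death. T/C×100 was median survival of treated over controls. Mice surviving over 50 days counted as cured and were excluded from the median.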

For test [26], the system named is Mus musculus. The experiment in a line: Tested for medium tumor weight of treated /control animals x 100 (% T/C) for murine solid tumor model 3LL advanced stage that is subcutaneously implanted by the intravenous treatment at the dose of 2.5 mg/kg in 1-4 schedule. Type of test: functional.
Test [27] relates to Mus musculus. The test is described as follows: Tested for the change in body weight between day1 and 7 for murine solid tumor model C26 early stage that is subcutaneously implanted by the intravenous treatment at the dose of 2.5 mg/kg in 1-4 schedule. In kind it is functional. The gist of the method:
as §4

Test [28] deals with Mus musculus. The test is described as follows: Tested for the change in body weight between day1 and 7 for murine solid tumor model MA 16/C early stage that is subcutaneously implanted by the intravenous treatment at the dose of 2.5 mg/kg in 1-4 schedule. In kind it is functional. The method, boiled down:
as §4

In test [29] the test system is Mus musculus. The experiment in a line: Tested for mean number of metastases in treated/control animals x 100 (% T/C) for murine solid tumor model 3LL early stage that is intramuscularly implanted by the intravenous treatment at the dose of 2.5 mg/kg in 1-4 schedule.
Test [30] concerns Mus musculus. The test is described as follows: Tested for medium tumor weight of treated /control animals x 100 (% T/C) for murine solid tumor model C26 early stage that is subcutaneously implanted by the intravenous treatment at the dose of 2.5 mg/kg in 1-4 schedule. Type of test: functional. The gist of the method: as §3
The test system of test [31] is Mus musculus. The experiment in a line: Tested for medium tumor weight of treated /control animals x 100 (% T/C) for murine solid tumor model MA 16/C early stage that is subcutaneously implanted by the intravenous treatment at the dose of 2.5 mg/kg in 1-4 schedule. In kind it is functional. The gist of the method:
as §3

The test system of test [32] is Mus musculus. The test is described as follows: Tested for the change in body weight between day1 and 7 for murine solid tumor model B16 early stage that is subcutaneously implanted by the intravenous treatment at the dose of 1.25 mg/kg in 1-4 schedule. In kind it is functional. The gist of the method:
as §3

In brackets after ≈: the same amount, converted by molar mass.

For `Cc1cnc(NCCCN(C)C)c2c3ccc4ccccc4c3n(C)c12`, the Cytotoxicity with L1210 [1] was 500 U; in test [2] it was 480 U; in the test on L1210 [5], 450 U; in test [6], 325 U. Further, the “T/C x100” value in the test with P388 [3] was 119. The IC50 in the test with P388 [4] came out at 0.375 µg/mL (≈ 1.08 µM).
On to `COc1cccc2c1ccc1c3c(NCCCN(C)C)ncc(C)c3n(C)c21`, for which the Cytotoxicity in test [2] is 675 U; in the test on L1210 [7], 375 U; with L1210 [9], 290 U; in test [6] it was 275 U. In addition, the IC50 in the test on P388 [4] turned out to be 0.75 µg/mL (≈ 1.99 µM). Moreover, the “T/C x100” value with P388 [8] is on record as 130.
For `CCN(CC)CCCNc1ncc(C)c2c1c1c3ccc(OC)cc3ccc1n2C`, the Cytotoxicity in test [10] was 375 U; in the test with L1210 [11], 450 U; in test [12], 325 U; in the test on L1210 [5] it was 400 U. The IC50 in the test on P388 [4] turned out to be 0.75 µg/mL (≈ 1.85 µM). Besides, the “T/C x100” value in the test on P388 [8] worked out at 143.
`CCN(CC)CCCNc1ncc(C)c2c1c1ccc3c(O)cccc3c1n2C`: the Cytotoxicity is listed as 730 U in [2], 500 U in the test on L1210 [7], 450 U in the test on L1210 [13] and 430 U in test [14]. For the same molecule, the “T/C x100” value with P388 [3] is on record as 160. In the test with P388 [4], the IC50 came to 0.05 µg/mL (≈ 0.128 µM).
`CCN(CC)CCCNc1ncc(C)c2[nH]c3ccc4ccccc4c3c12`: the results for the Cytotoxicity (in the test on L1210 [15]; in test [12]) were 420 U and 525 U, respectively. Moreover, the IC50 in the test with P388 [4] stood at 0.18 µg/mL (≈ 0.499 µM). The “T/C x100” value with P388 [8] is 149.
Regarding `CCN(CC)CCCNc1nccc2c(C)c3[nH]c4ccncc4c3cc12` [PAZELLIPTINE], the T/C was 45% with Mus musculus [16], 10% in the test with Mus musculus [17] and 10% in [19]. Moreover, the Change in weight in the test on Mus musculus [18] is -1.5 g; in the test with Mus musculus [20] it was -1.5 g; in test [21] it was -0.5 g.
Consider `CCN(CC)CCCNc1nccc2c(C)c3[nH]c4ccc(OC)cc4c3c(C)c12` [RETELLIPTINE], for which the Change in weight with Mus musculus [22] was 0 g; with Mus musculus [23], -1.4 g; with Mus musculus [27], -2.1 g; in the test with Mus musculus [28] it was -2.2 g; in the test on Mus musculus [32] it was 1 g. For the same molecule, the T/C stood at 26% in the test with Mus musculus [24]; 40% with Mus musculus [26]; 0% with Mus musculus [29]; 0% with Mus musculus [30]; 4% in the test on Mus musculus [31]. In the test with Mus musculus [25], the Survivors came to 3.

As usually defined, the T/C is the result in the treated group divided by that in the control group, in per cent.
